Activity calls are given as the source filed them. The rule behind the calls is not given here.
Experiments:
Human alphaherpesvirus 3 [1] = assay: Antiviral activity against Varicella-zoster virus YS expressing thymidine kinase assessed as reduction of virus induced cytopathicity by cell based assay; assay type: functional, organism-based; conditions: for EC50: Human alphaherpesvirus 3, YS
Human alphaherpesvirus 3 [2] = assay: Antiviral activity against Varicella-zoster virus strain OKA expressing thymidine kinase assessed as reduction of virus induced cytopathicity by cell based assay; assay type: functional; conditions: for Activity: strain Oka vaccine; for EC50: Human alphaherpesvirus 3, strain Oka vaccine
In short: (§1)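 Confluent cell monolayers infected with 100 CCID50 virus, or 20 PFU for plaque assays, then incubated with serial compound dilutions. Host cells listed for the non-HIV panel are HEL fibroblasts, Vero, HeLa, CRFK or MDCK. Cytopathicity is scored, or plaques counted for VZV, once infected untreated controls reach full CPE.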

Human alphaherpesvirus 3 [3] = assay: Antiviral activity against thymidine kinase-deficient Varicella-zoster virus 07/1 assessed as reduction of virus induced cytopathicity by cell based assay; assay type: functional, organism-based; conditions: for EC50: Human alphaherpesvirus 3, 07/1; in short: as §1
Human alphaherpesvirus 3 [4] = assay: Antiviral activity against thymidine kinase-deficient Varicella-zoster virus YS/R assessed as reduction of virus induced cytopathicity by cell based assay; assay type: functional, organism-based; conditions: for EC50: Human alphaherpesvirus 3, YS/R
Human alphaherpesvirus 1 [5] = assay: Antiviral activity against Herpes simplex virus 1 strain KOS assessed as reduction of virus induced cytopathicity by cell based assay; assay type: functional, organism-based; conditions: for EC50: Human alphaherpesvirus 1, KOS; in short: as §1
Human alphaherpesvirus 2 = assay: Antiviral activity against Herpes simplex virus 2 strain G assessed as reduction of virus induced cytopathicity by cell based assay; assay type: functional, organism-based; conditions: for EC50: Human alphaherpesvirus 2, strain G; in short: as §1
Human alphaherpesvirus 1 [6] = assay: Antiviral activity against thymidine kinase-deficient acyclovir-resistant Herpes simplex virus 1 strain KOS assessed as reduction of virus induced cytopathicity by cell based assay; assay type: functional, organism-based; conditions: for EC50: Human alphaherpesvirus 1, KOS; in short: as §1
Human betaherpesvirus 5 [7] = assay: Antiviral activity against Human cytomegalovirus strain AD169 assessed as reduction of virus induced cytopathicity by cell based assay; assay type: functional, organism-based; conditions: for EC50: Human betaherpesvirus 5, AD169; in short: as §1
Human betaherpesvirus 5 [8] = assay: Antiviral activity against Human cytomegalovirus Davis assessed as reduction of virus induced cytopathicity by cell based assay; assay type: functional, organism-based; conditions: for EC50: Human betaherpesvirus 5, Davis; in short: as §1
Vaccinia virus = assay: Antiviral activity against Vaccinia virus Lederle assessed as reduction of virus induced cytopathicity by cell based assay; assay type: functional, organism-based; conditions: Orthopoxvirus vaccinia; in short: as §1
[9] = tested on: Vesicular stomatitis virus; assay: Antiviral activity against Vesicular stomatitis virus assessed as reduction of virus induced cytopathicity by cell based assay; assay type: functional, organism-based; in short: as §1
Coxsackievirus B4 = assay: Antiviral activity against Coxsackievirus B4 assessed as reduction of virus induced cytopathicity by cell based assay; assay type: functional, organism-based
In short: (§2)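 Confluent cell monolayers in 96-well plates (HEL, Vero, HeLa, CRFK or MDCK; the cell type per virus is not specified) infected with 100 CCID50 virus or 20 PFU and incubated with serial compound dilutions. Cytopathicity scored once it was complete in untreated infected controls.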

[10] = tested on: Respiratory syncytial virus; assay: Antiviral activity against Respiratory syncytial virus Long assessed as reduction of virus induced cytopathicity by cell based assay; assay type: functional, organism-based; in short: as §2
Human respirovirus 3 = assay: Antiviral activity against Human parainfluenza virus 3 assessed as reduction of virus induced cytopathicity by cell based assay; assay type: functional, organism-based; in short: as §2
[11] = tested on: Mammalian orthoreovirus 1; assay: Antiviral activity against Reovirus-1 assessed as reduction of virus induced cytopathicity by cell based assay; assay type: functional, organism-based; in short: as §2
Sindbis virus = assay: Antiviral activity against Sindbis virus assessed as reduction of virus induced cytopathicity by cell based assay; assay type: functional, organism-based; in short: as §2
Punta Toro virus = assay: Antiviral activity against Punta Toro virus assessed as reduction of virus induced cytopathicity by cell based assay; assay type: functional, organism-based; in short: as §2
[12] = Cytotoxicity against human HEL cells assessed as alteration of cell morphology after 3 days by microscopic analysis; assay type: cell-based
In short: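 MCC taken as the lowest compound concentration producing microscopically detectable alteration of HEL fibroblast morphology.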

HEL = assay: Cytotoxicity against human HEL cells after 3 days by coulter counter; assay type: cell-based; conditions: 72 h
In short: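 HEL cells seeded at 5 × 10^3 cells/well and allowed to proliferate for 24 h, then exposed to a range of compound concentrations for 3 days at 37 °C. Cells counted with a Coulter counter.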

L1210 = assay: Cytostatic activity against mouse L1210 cells; assay type: functional
FM3A = assay: Cytostatic activity against mouse FM3A cells; assay type: functional
CCRF-CEM = assay: Cytostatic activity against human CEM cells; assay type: cell-based

| Structure (SMILES) | Activity [9] | Activity (Coxsackievirus B4) | Activity [10] | Activity (Human respirovirus 3) | Activity [11] | Activity (Sindbis virus) | Activity (Punta Toro virus) | EC50 (Human alphaherpesvirus 3 [2]) | EC50 (Human alphaherpesvirus 3 [3]) | EC50 (Human alphaherpesvirus 1 [5]) | EC50 (Human alphaherpesvirus 2) | EC50 (Human alphaherpesvirus 1 [6]) | EC50 (Human betaherpesvirus 5 [8]) | EC50 (Vaccinia virus) | MCC at 72 h [12] | CC50 (HEL) | EC50 (Human betaherpesvirus 5 [7]) | further results |
| --- | --- | --- | --- | --- | --- | --- | --- | --- | --- | --- | --- | --- | --- | --- | --- | --- | --- | --- |
| Nc1ncnc2c1ncn2CCOC(CO)CP(=O)(O)O (centres undefined) | inactive | inactive | inactive | inactive | inactive | inactive | inactive |  |  |  |  |  |  |  |  |  |  | Activity (Human alphaherpesvirus 3 [1]): inactive; Activity (Human alphaherpesvirus 3 [2]): inactive; Activity (Human alphaherpesvirus 3 [3]): inactive; Activity (Human alphaherpesvirus 3 [4]): inactive; Activity (Human alphaherpesvirus 1 [5]): inactive; Activity (Human alphaherpesvirus 2): inactive; Activity (Human alphaherpesvirus 1 [6]): inactive; Activity (Human betaherpesvirus 5 [7]): inactive; Activity (Human betaherpesvirus 5 [8]): inactive; Activity (Vaccinia virus): inactive |
| Nc1nc2c(ncn2CCOC(CO)CP(=O)(O)O)c(=O)[nH]1 (centres undefined) | inactive | inactive | inactive | inactive | inactive | inactive | inactive | > 300 µM | > 300 µM | 156 µM | 156 µM | 261 µM | 165 µM | > 300 µM | > 300 µM | 300 µM |  |  |
| Nc1nc(O)c2ncn(COC(CO)CO)c2n1 [GANCICLOVIR] |  |  |  |  |  |  |  |  |  | 0.017 µM | 0.023 µM | 0.12 µM |  | > 100 µM | > 394 µM | 543 µM |  |  |
| Nc1ncnc2c1ncn2CCOC(COCc1ccccc1)CP(=O)(O)O (centres undefined) | inactive | inactive | inactive | inactive | inactive | inactive | inactive |  |  |  |  |  |  |  |  |  |  | Activity (Human alphaherpesvirus 3 [1]): inactive; Activity (Human alphaherpesvirus 3 [2]): inactive; Activity (Human alphaherpesvirus 3 [3]): inactive; Activity (Human alphaherpesvirus 3 [4]): inactive; Activity (Human alphaherpesvirus 1 [5]): inactive; Activity (Human alphaherpesvirus 2): inactive; Activity (Human alphaherpesvirus 1 [6]): inactive; Activity (Human betaherpesvirus 5 [7]): inactive; Activity (Human betaherpesvirus 5 [8]): inactive; Activity (Vaccinia virus): inactive |
| CC(CP(=O)(O)O)OCCn1ccc(=O)[nH]c1=O (centres undefined) | inactive | inactive | inactive | inactive | inactive | inactive | inactive | 6.3 µM | 13 µM | 43 µM | 34 µM | 97 µM | 34 µM | > 360 µM | > 360 µM | 291 µM | 36 µM | EC50 (Human alphaherpesvirus 3 [1]): 9.9 µM; EC50 (Human alphaherpesvirus 3 [4]): 12 µM |
| Nc1ncnc2c1ncn2CCOC(Cc1ccccc1)CP(=O)(O)O (centres undefined) | inactive | inactive | inactive | inactive | inactive | inactive | inactive | 2.9 µM | 4.7 µM | 53 µM | 86 µM | 53 µM | 68 µM | > 265 µM | > 265 µM | ≥ 247 µM | 59 µM | EC50 (Human alphaherpesvirus 3 [1]): 2.9 µM; EC50 (Human alphaherpesvirus 3 [4]): 2.5 µM; CC50 (L1210): 273 µM; CC50 (FM3A): 90 µM; CC50 (CCRF-CEM): 530 µM |
| Cc1cn(CCOC(C)CP(=O)(O)O)c(=O)[nH]c1=O (centres undefined) | inactive | inactive | inactive | inactive | inactive | inactive | inactive | 47 µM | 48 µM | 171 µM | 154 µM | > 342 µM | 248 µM | > 342 µM | > 342 µM | > 342 µM | 188 µM |  |
